According to ChEMBL document CHEMBL1141869:
The source made the active and inactive calls. The rule behind the calls is not given here.

Columns and labels:
[1] = molecular target: NAD-dependent histone deacetylase SIR2 (Saccharomyces cerevisiae S288c) (UniProt P06700); test: Inhibitory activity against recombinant yeast Sir2 at 100 uM
How it was run: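 Purified His-tagged recombinant yeast Sir2p (3 μg) was incubated 60 min at 30 °C with 250 μM acetylated histone substrate, 1 mM DTT, 200 μM NAD⁺ and inhibitor at 0, 20, 75, 100, 150 or 300 μM. Deacetylation was detected fluorometrically after developer treatment (ex 360/em 450 nm). Values are means of at least three separate experiments.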

[2] = molecular target: T1, NAD-dependent protein deacetylase sirtuin-1 (Homo sapiens) (UniProt Q96EB6); test: Inhibitory activity against human SIRT1 at 100 uM
T1 sequence (whole entry): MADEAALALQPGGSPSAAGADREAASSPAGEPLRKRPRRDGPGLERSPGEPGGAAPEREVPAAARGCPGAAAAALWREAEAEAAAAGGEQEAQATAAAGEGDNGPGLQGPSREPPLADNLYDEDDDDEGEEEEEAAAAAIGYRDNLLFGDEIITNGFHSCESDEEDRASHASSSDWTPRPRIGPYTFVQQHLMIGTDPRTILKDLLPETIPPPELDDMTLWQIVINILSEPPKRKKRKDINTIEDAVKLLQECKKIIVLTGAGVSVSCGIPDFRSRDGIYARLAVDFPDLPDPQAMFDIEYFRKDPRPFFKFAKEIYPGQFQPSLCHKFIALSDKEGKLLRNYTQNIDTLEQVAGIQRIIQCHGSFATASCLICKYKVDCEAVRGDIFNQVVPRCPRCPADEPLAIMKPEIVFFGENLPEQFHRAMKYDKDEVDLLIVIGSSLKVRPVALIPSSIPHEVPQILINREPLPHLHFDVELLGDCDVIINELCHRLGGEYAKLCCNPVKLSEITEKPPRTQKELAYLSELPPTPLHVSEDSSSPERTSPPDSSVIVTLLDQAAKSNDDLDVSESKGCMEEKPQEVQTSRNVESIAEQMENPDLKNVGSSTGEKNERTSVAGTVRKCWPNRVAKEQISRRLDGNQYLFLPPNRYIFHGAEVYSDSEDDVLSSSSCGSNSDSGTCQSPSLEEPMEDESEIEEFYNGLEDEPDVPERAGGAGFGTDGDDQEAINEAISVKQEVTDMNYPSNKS
How it was run: (§1)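 His-tagged recombinant human SIRT1 or SIRT2 (1 μg), purified, run in a fluorogenic deacetylase assay with 250 μM acetylated histone substrate, 1 mM DTT and 200 μM NAD⁺ for 60 min at 37 °C. Inhibitor was tested at 0, 20, 75, 100, 150 or 300 μM. Developer was added and fluorescence read at ex 360/em 450 nm. Values are the mean of at least three separate experiments.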

[3] = molecular target: T2, NAD-dependent protein deacetylase sirtuin-2 (Homo sapiens) (UniProt Q8IXJ6); test: Inhibitory activity against human SIRT2 at 100 uM; how it was run: as §1
T2 sequence (whole entry): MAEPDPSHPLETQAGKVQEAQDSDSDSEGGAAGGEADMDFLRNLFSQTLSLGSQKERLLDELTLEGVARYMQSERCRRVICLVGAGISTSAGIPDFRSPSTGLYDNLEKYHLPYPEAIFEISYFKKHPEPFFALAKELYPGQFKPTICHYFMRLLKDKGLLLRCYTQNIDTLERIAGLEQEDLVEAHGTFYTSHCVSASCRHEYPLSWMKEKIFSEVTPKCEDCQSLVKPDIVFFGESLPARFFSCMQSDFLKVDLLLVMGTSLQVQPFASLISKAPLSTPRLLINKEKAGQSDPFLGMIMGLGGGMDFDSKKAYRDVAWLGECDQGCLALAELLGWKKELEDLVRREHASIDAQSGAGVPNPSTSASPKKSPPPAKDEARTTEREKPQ

Chain of NAD-dependent histone deacetylase SIR2 (Saccharomyces cerevisiae S288c) (P06700 whole entry): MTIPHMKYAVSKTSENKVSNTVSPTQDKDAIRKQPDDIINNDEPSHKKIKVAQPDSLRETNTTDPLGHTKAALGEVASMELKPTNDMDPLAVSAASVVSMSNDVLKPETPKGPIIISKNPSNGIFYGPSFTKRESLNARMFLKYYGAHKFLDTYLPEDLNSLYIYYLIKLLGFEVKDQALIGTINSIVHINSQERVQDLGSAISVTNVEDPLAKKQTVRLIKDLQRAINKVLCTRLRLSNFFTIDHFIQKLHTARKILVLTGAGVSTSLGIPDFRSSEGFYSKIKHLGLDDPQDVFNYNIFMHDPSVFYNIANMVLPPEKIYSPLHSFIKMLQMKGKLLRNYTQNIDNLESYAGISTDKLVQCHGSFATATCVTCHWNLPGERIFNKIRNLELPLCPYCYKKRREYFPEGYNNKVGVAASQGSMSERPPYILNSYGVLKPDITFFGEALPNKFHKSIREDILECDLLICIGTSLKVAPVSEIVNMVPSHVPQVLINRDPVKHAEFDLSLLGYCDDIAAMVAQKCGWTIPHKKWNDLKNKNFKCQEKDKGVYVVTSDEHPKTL

| SMILES | inhibition [1] | inhibition [2] | inhibition [3] [%] |
| --- | --- | --- | --- |
| O=C(O)c1ccccc1/N=C/c1c(O)ccc2ccccc12 | 5% | 26% |  |
| CCOC(=O)c1ccccc1/N=C/c1c(O)ccc2ccccc12 | 20% | 9% |  |
| CC(NC(=O)c1cccc(/N=C/c2c(O)ccc3ccccc23)c1)c1ccccc1 (stereo not given) | 53.9% | 63% | 79.2 |
| N#Cc1ccccc1/N=C/c1c(O)ccc2ccccc12 | 15% | 20% |  |
| NC(=O)c1ccccc1/N=C/c1c(O)ccc2ccccc12 | inactive | inactive |  |
| CC(NC(=O)c1ccccc1/N=C/c1c(O)ccc2ccccc12)c1ccccc1 (stereo not given) | 65.6% | 44.5% | 71 |
| CC(NC(=O)c1ccccc1/N=C/c1cccc2ccccc12)c1ccccc1 (stereo not given) | 10% | 33% |  |
| C[C@@H](NC(=O)c1ccccc1/N=C/c1c(O)ccc2ccccc12)c1ccccc1 | 55.5% | 61.8% | 72.2 |
| C[C@H](NC(=O)c1ccccc1/N=C/c1c(O)ccc2ccccc12)c1ccccc1 | 57% | 60.2% | 73.5 |
| CC(NC(=O)c1ccc(/N=C/c2c(O)ccc3ccccc23)cc1)c1ccccc1 (stereo not given) | 59.8% | 82.6% | 80.2 |
